Data: ChEMBL document CHEMBL4513216, “Probing the Open Global Health Chemical Diversity Library for Multistage-Active Starting Points for Next-Generation Antimalarials” (ACS Infect Dis, 2020)

Test: Toxicity liver stage against HepG2, at 10uM
Type: cell-based
Set-up: test concentration 10 uM, cell line HepG2-A16-CD81EGFP
Details: human, HepG2-A16-CD81EGFP cells; read-out: INHIBITION
Procedure, shortened: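 Uninfected HepG2-A16-CD81EGFP cells, 3 × 10^3 per well, 1536-well, plated on prespotted compound at 10 μM final, parasite-free screening media added to match infected plates; puromycin 10 μM positive, DMSO 0.5% negative; run in parallel with 48 h PbLuc assay at 37 °C, 5% CO2; viability by CellTiter-Glo luminescence, normalized to controls.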

Structure (SMILES) | cytotoxicity at 10 µM
Nc1ccnc(N2C[C@H](O)[C@@H](N3CCN(c4ccccn4)CC3)C2)n1 | 6.7%
Cc1ncc2c(c1CNC(=O)C1(C)CCCCO1)CCNC2 (stereo unspecified) | -27.9%
FC(F)(F)c1ccc(-c2n[nH]c3c2CN(CC2CCOC2)CC3)cc1 (stereo unspecified) | -52.1%
CSCCCNC(=O)C1CCC(=O)N(C2CCCC2)C1 (stereo unspecified) | -11.1%
CCC[C@@H]1CN(Cc2ccc(C(F)(F)F)nc2)C[C@H]1C(=O)O | 0.425%
O=S(=O)(N1CCOCC1)N1CCOC(CCCc2ccccc2)C1 (stereo unspecified) | -8.79%
CC1(C)Cc2nc(C(C)(C)C)ncc2C(NC(=O)CN)C1 (stereo unspecified) | -6.55%
CCSCCNC(=O)Nc1cc(C(=O)N2CCOCC2)ccc1Cl | -55.2%
CSCc1noc(CN2CCCCC2CCc2ccc(O)cc2)n1 (stereo unspecified) | -1.58%
COc1ccccc1CCN1CCCC(CN(C)Cc2cc(C)n[nH]2)C1 (stereo unspecified) | -4.52%
CSCC(=O)N1CCc2nc(C)nc(NCc3ccccc3)c2CC1 | 1.69%
CCCN1CCN(Cc2cccc(OCC(N)=O)c2)[C@H]2CS(=O)(=O)C[C@H]21 | 2.77%
Cc1cc(C)nc(N2CCN(C(=O)c3ccc(C4CCCO4)s3)CC2)n1 (stereo unspecified) | 9.07%
CC1=CCN(S(=O)(=O)c2cccc(C(=O)N3CCOCC3)c2)CC1 | 4.9%
O=C(O)C(c1ccc2[nH]ccc2c1)N1CCOCC1 (stereo unspecified) | 13.1%
COC(=O)c1ccc(N2CCN(C(=O)c3ccc(=O)n(C)c3)CC2)cc1 | -43.9%
CNCCCNc1nc(C2CCCC2)nc2c1cnn2C | 6.63%
CCN(Cc1nc(COC)no1)Cc1cccnc1NC(=O)C(C)(C)C | -47.9%
CCOC(=O)c1c(NC(=O)C2CCN(C(C)=O)CC2)sc(C)c1CC | 10.9%

Structure (SMILES) | cytotoxicity at 10 µM
CCOc1ccc(CC(=O)N2CCCC2c2cc(C)on2)cc1 (stereo unspecified) | -46%
c1ccc(CCNc2ncnc3c2CCN(Cc2c[nH]cn2)CC3)cc1 | 3.16%
CC(C)c1nccn1CCCNC(=O)c1ccc(-c2cccnc2)nc1 | -11.8%
CN(C)Cc1ccc(C2CCCCN2C(=O)c2cc(C3CC3)n[nH]2)cc1 (stereo unspecified) | -9.09%
CC(CCN1CCn2nc(CNC(=O)N(C)C)cc2C1)c1ccccc1 (stereo unspecified) | -11.8%
Cc1nc(C2CCN(C(=O)CO)CC2)cc(N2CCOCC2)n1 | -12.2%
N#Cc1ccnc(N2CCC(c3nccn3Cc3cscn3)CC2)c1 | -12.4%
CS(=O)(=O)NCc1cc2n(n1)CCCN(Cc1cccc(C#N)c1)C2 | -8.33%
COc1ccccc1OC1CCN(Cc2cnc(N(C)C)nc2)CC1 | -10.9%
Cc1nc(CN2CCCC2c2nc(C(C)C)no2)cs1 (stereo unspecified) | -9.7%
CC(C)c1cc(NCC(O)CO)n2nccc2n1 (stereo unspecified) | -24.8%
CC(C)(O)CN1CCN(C(=O)c2ccc(Cl)c3cccnc23)CC1 | -9.19%
COC(=O)NCCC(=O)NC(C)Cc1cccc(Br)c1 (stereo unspecified) | -15.8%
CC(C)(C)c1n[nH]c(C2CN(CCc3cccs3)CCO2)n1 (stereo unspecified) | -7.36%
Cc1cnn(C2CN(CC(=O)Nc3cccnc3)C2)c1 | -8.11%
CN(C)c1cc2c(nn1)CCN(C(=O)Cc1noc3ccccc13)C2 | -10.7%
CCOc1ccccc1C(CC(=O)Nc1ccccc1F)NC(C)=O (stereo unspecified) | -15.4%
c1cc(CNCC2CNc3ccnn3C2)cc(N2CCCCC2)n1 (stereo unspecified) | 6.91%
COCCOc1ccccc1C(=O)N1CCCCC1c1nccs1 (stereo unspecified) | 0.642%

Structure (SMILES) | cytotoxicity at 10 µM
CC(=O)N1CCN(C(=O)CN2CCc3c(ncn3C3CC3)C2)CC1 | 3.3%
COC(=O)COc1cccc(NS(=O)(=O)c2cc(C(=O)O)cs2)c1 | -5.25%
CS(=O)(=O)NCc1cncc2c1CCN(C(=O)N1CCCC1)C2 | 12.8%
COC1COC2(CCN(Cc3ccccc3C)CC2)C1 (stereo unspecified) | 2.84%
c1ccc(N2CCCC3(CCN(Cc4ccsc4)C3)C2)nc1 (stereo unspecified) | -14%
CCOCC1CN(C)Cc2cnn(CC3CCCC3)c21 (stereo unspecified) | -9.7%
Cc1cnc(N2CC[C@H]3[C@@H]2CCC(=O)N3c2cccnc2)nc1 | -0.298%
CNC(=O)C1Cn2ccnc2C2(CCN(Cc3ccncc3)CC2)O1 (stereo unspecified) | -74.9%
Cn1cnc2c1C(COCC1CCOCC1)CN(Cc1ccccn1)C2 (stereo unspecified) | -78.2%
CN1CCN(Cc2cccnc2)C2(CCN(c3ncccn3)C2)C1=O (stereo unspecified) | 1.31%
Cc1nc(N2CCOCC2)nc2c1COCC21CCN(CC2CC2)C1 (stereo unspecified) | -116%
O=C(NC1CC1)C1=CC2(CCN(CC3CC3)CC2)c2ccccc21 | 3.11%
Cc1ccc(CN2CC[C@]3(C[C@H](OCc4ccccn4)CO3)C2)o1 | -0.617%
CN(Cc1ccco1)[C@@H]1CN(C(=O)C2CCOCC2)C[C@@H]2CCCO[C@@H]21 | 3.48%
COCCN1CCN(Cc2c(C)noc2C)Cc2cccnc21 | -70.1%
Cc1ccc2c(n1)N(Cc1ccncc1)CCN(S(C)(=O)=O)C2 | -77.2%
O=C(c1cnccn1)N1CCCC2(COCCN(CC3CC3)C2)C1 (stereo unspecified) | 1.39%
Cc1cnc(NS(=O)(=O)c2ccccc2)s1 | -2.56%
